≈ marks a conversion by molar mass, not a printed value. Some results are limits rather than exact numbers.

The source of these data is ChEMBL document CHEMBL1145425, “Antitumor agents 259. Design, syntheses, and structure-activity relationship study of desmosdumotin C analogs” (2007).

For experiment [1], the system named is KB. Kind of experiment: Cytotoxicity against human vincristine-resistant KB cells. The class given is functional. The conditions noted are these: read-out: ED50 (the source's name). In a few lines:
(§1)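 Sulforhodamine B growth assay. Lines kept in RPMI-1640 with 25 mM HEPES, 0.25% sodium bicarbonate, 10% FBS and kanamycin. Trypsinized cells seeded at 1500–7500 per well, with compound added from DMSO-diluted stock. After 3 days, attached cells fixed with cold 50% TCA, stained with 0.4% SRB, dye solubilized, absorbance read at 562 nm. ED50 is 50% growth reduction, averaged over at least three independent determinations.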

Experiment [2] in a line: Selectivity ratio of ED50 for KB cells to ED50 for KB-VIN cells. The class given is functional, Homo sapiens.
The next experiment deals with 1A9. The experiment can be described thus: Cytotoxicity against human 1A9 cells. In kind it is functional. The following applies: read-out: ED50 (the source's name). In a few lines: as §1
The subject of a further experiment is A549. The experiment can be described thus: Cytotoxicity against human A549 cells. The conditions noted are these: read-out: ED50 (the source's name). In kind it is functional. In a few lines: as §1
The test system of a further experiment is A-431. The experiment can be described thus: Cytotoxicity against human A431 cells. In kind it is functional. The conditions noted are these: read-out: ED50 (the source's name). In a few lines:
as §1

In experiment [3] the test system is KB. The experiment can be described thus: Cytotoxicity against human KB cells. The class given is functional. The following applies: read-out: ED50 (the source's name). In a few lines: as §1
Another experiment deals with PC-3. Kind of experiment: Cytotoxicity against human PC3 cells. In kind it is functional. The conditions noted are these: read-out: ED50 (the source's name). In a few lines:
as §1

For another experiment, the system named is HCT-8. Kind of experiment: Cytotoxicity against human HCT8 cells. In kind it is functional. The conditions noted are these: read-out: ED50 (the source's name). In a few lines:
as §1

With `COC1=C(C)C(=O)/C(=C(O)/C=C/c2c(C)cc(C)cc2C)C(=O)C1(C)C`, the EC50 was 1.84 µg/mL (≈ 5.19 µM) in the experiment on KB [1]; 6.2 µg/mL (≈ 17.5 µM) in the experiment on 1A9; 8 µg/mL (≈ 22.6 µM) in the experiment with A549; 20 µg/mL (≈ 56.4 µM) in the experiment with A-431; > 20 µg/mL in the experiment with KB [3]; > 20 µg/mL in the experiment with PC-3. For the same compound, the EC50 in the experiment with HCT-8 was found to be 8.4 µg/mL (≈ 23.7 µM). Also, in experiment [2], the “Ratio ED50” value was >5.
Consider `CCC1=C(OC)C(C)(C)C(=O)C(C(=O)/C=C/c2ccccc2)=C1O`, for which the EC50 with KB [1] is 0.3 µg/mL (≈ 0.919 µM); in the experiment with 1A9, 3.8 µg/mL (≈ 11.6 µM); in the experiment with A549, 5.5 µg/mL (≈ 16.9 µM); in the experiment with A-431, 13.8 µg/mL (≈ 42.3 µM); with KB [3] it was 4.3 µg/mL (≈ 13.2 µM); in the experiment on PC-3, 18.9 µg/mL (≈ 57.9 µM). Besides, in the experiment on HCT-8, the EC50 is 9.4 µg/mL (≈ 28.8 µM). Moreover, in experiment [2], the “Ratio ED50” value is listed as 14.3.
